A short description of data set [1]: Bioavailability in rat. The class given is ADME, organism-based. The settings on record: in vivo.
The target of data set [2] is T1, C-C chemokine receptor type 4 (Homo sapiens, UniProt P51679).
T1 sequence (P51679 whole entry): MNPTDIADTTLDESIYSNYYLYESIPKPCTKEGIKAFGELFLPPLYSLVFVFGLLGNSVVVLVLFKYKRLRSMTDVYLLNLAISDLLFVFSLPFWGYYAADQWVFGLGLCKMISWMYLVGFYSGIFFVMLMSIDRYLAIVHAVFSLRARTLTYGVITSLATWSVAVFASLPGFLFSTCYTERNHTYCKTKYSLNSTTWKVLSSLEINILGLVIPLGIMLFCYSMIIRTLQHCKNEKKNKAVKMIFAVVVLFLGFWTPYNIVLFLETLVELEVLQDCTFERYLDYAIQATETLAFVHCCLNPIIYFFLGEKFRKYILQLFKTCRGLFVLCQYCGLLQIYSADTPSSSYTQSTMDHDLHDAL
The data set can be described thus: Antagonist activity at human CCR4 expressed in rat chem-5 cells assessed as inhibition of CCL22-induced calcium flux measured at 2.5 secs time interval for 45 secs by fluorescence assay. In kind it is functional, cell-based. In outline:
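Calcium flux functional readout of CCR4 antagonism, run without serum; IC50 reported.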
On the technique in general: Calcium assays in cells follow changes in intracellular calcium, usually with a dye or a luminescent sensor.

Data set [3] is described as follows: Hepatic clearance in rat at 0.5 mg/kg, iv. The class given is ADME, organism-based. Particulars: in vivo.
The nature of data set [4]: AUCinfinity in rat at 0.5 mg/kg, iv. In kind it is ADME, organism-based. Further details: dose 0.5 mg/kg, route intravenous, time infinity. The settings on record: in vivo.
Data set [5] can be described thus: Bioavailability in mouse. In kind it is ADME, organism-based. Particulars: in vivo.
Data set [6] is described as follows: Half-life in mouse. The class given is ADME, organism-based. The settings on record: in vivo.
Data set [7] is described as follows: Stability in rat hepatocytes assessed as compound remaining incubated for 60 mins under shaking condition by LC-MS/MS analysis. In kind it is ADME, cell-based, Hepatocyte. The settings on record: read-out: Stability. In outline: (§1)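 Human and rat hepatocytes exposed to compound; percent parent remaining reported.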
Data set [8] in a line: Volume of distribution at steady state in mouse. In kind it is ADME, organism-based. The settings on record: in vivo, read-out: Vdss.
Data set [9] can be described thus: Clearance in mouse. In kind it is ADME, organism-based. The settings on record: in vivo.
The nature of data set [10]: Stability in human hepatocytes assessed as compound remaining incubated for 60 mins under shaking condition by LC-MS/MS analysis. The class given is ADME, cell-based, Hepatocyte. Particulars: read-out: Stability. An outline of the steps: as §1
Data set [11] can be described thus: Oral bioavailability in rat at 2 mg/kg, po. The settings on record: in vivo. In kind it is ADME, organism-based.
Data set [12] deals with Cytochrome P450 2D6 (Homo sapiens, UniProt P10635). The data set can be described thus: Inhibition of CYP2D6 (unknown origin). In kind it is ADME. An outline of the steps:
(§2)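 CYP inhibition tested against 1A2, 2C9, 2C19, 2D6 and 3A4; IC50 in μM.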

Data set [13] has as its target Cytochrome P450 2C9 (Homo sapiens, UniProt P11712). Briefly: Inhibition of CYP2C9 (unknown origin). In kind it is ADME. An outline of the steps:
as §2

The nature of data set [14]: Volume of distribution at steady state in rat at 0.5 mg/kg, iv or 2 mg/kg, po. In kind it is ADME, organism-based. Particulars: in vivo, read-out: Vdss.
The nature of data set [15]: AUC(0 to infinity) in rat at 2 mg/kg, po. The class given is ADME, organism-based. Set-up: dose 2 mg/kg, route oral, time infinity. The settings on record: in vivo.
Data set [16] can be described thus: Hepatic clearance in rat at 0.5 mg/kg, iv or 2 mg/kg, po. The settings on record: in vivo. The class given is ADME, organism-based.
Data set [17] deals with Cytochrome P450 3A4 (Homo sapiens, UniProt P08684). Briefly: Inhibition of CYP3A4 (unknown origin). The class given is ADME. An outline of the steps: as §2
Sequence of Cytochrome P450 3A4 (P08684 whole entry): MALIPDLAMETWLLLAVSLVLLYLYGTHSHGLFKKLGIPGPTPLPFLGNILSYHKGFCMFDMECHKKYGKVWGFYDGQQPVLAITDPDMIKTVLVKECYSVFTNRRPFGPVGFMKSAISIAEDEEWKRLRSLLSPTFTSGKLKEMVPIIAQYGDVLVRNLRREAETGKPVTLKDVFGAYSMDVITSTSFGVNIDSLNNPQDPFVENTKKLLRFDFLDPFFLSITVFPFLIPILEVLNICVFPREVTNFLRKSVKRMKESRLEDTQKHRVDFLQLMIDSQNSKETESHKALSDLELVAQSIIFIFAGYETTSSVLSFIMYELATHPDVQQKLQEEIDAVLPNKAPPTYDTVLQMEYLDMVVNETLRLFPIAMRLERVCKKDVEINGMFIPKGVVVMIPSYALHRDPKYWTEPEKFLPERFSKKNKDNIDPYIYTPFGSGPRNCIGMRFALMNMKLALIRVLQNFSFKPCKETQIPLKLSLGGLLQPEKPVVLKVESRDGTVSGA
Data set [18] has as its target Cytochrome P450 2C19 (Homo sapiens, UniProt P33261). Briefly: Inhibition of CYP2C19 (unknown origin). The class given is ADME. An outline of the steps: as §2
Data set [19] can be described thus: Terminal half-life in rat at 0.5 mg/kg, iv or 2 mg/kg, po. The class given is ADME, organism-based. The settings on record: in vivo, read-out: beta t1/2 (converted).
Data set [20] deals with T2, Cytochrome P450 1A2 (Homo sapiens, UniProt P05177).
T2 sequence (P05177 whole entry): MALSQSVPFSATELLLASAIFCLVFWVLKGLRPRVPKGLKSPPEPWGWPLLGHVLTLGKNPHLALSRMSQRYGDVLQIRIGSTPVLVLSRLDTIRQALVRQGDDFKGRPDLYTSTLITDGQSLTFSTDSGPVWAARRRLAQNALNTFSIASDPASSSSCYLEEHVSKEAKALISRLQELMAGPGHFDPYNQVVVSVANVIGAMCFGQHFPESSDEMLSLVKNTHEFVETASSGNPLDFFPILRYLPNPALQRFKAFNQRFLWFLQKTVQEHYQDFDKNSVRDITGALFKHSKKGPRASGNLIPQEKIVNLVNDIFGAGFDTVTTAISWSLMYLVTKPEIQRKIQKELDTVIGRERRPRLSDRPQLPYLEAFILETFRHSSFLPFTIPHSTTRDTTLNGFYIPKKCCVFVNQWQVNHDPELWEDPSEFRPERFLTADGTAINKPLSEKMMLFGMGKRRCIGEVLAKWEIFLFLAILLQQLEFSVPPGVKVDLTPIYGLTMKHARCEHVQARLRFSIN
The data set can be described thus: Inhibition of CYP1A2 (unknown origin). In kind it is ADME. An outline of the steps:
as §2

The values below come from ChEMBL document CHEMBL4364292, “Discovery of a Potent and Selective CCR4 Antagonist That Inhibits Treg Trafficking into the Tumor Microenvironment” (J Med Chem, 2019).

Broadly, the bioavailability is dose-corrected exposure relative to a reference, in per cent. Lower therefore signals little systemic uptake. One may read the IC50 as the concentration needed to halve the response being measured. What is called AUC(0-inf) is the area under the concentration-time curve extrapolated to infinity. What is called clearance is the rate of elimination divided by the concentration. Read a low clearance as a low capacity for elimination.

Each structure is given as a SMILES string. Some results are limits rather than exact numbers.

Sequence of Cytochrome P450 2C19 (P33261 whole entry): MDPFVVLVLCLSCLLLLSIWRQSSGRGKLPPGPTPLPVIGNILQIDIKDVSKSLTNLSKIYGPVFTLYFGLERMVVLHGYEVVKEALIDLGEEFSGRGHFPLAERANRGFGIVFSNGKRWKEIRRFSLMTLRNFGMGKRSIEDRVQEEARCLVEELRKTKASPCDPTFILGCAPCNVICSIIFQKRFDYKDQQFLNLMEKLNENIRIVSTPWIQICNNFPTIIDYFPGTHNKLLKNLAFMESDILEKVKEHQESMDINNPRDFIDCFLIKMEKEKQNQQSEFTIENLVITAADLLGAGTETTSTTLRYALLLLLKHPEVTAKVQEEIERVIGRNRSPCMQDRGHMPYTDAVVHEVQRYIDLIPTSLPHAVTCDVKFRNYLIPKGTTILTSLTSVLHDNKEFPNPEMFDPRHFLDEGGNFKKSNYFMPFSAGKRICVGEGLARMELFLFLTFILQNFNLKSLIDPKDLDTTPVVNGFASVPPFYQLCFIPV
Sequence of Cytochrome P450 2C9 (P11712 whole entry): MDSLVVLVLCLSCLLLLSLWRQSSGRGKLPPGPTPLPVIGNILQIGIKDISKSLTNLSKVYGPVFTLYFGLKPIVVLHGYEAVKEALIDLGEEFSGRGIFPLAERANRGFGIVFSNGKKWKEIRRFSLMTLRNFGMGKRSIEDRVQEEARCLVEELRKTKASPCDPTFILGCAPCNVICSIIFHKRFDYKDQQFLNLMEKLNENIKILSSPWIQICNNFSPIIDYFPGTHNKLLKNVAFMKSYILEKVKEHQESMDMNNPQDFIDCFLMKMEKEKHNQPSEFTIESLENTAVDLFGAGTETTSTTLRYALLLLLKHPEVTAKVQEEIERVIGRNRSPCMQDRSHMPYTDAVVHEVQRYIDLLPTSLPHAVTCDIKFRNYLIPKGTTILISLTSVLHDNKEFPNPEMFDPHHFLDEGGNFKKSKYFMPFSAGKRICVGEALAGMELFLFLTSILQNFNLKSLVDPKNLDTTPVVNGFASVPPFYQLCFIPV
Sequence of Cytochrome P450 2D6 (P10635 whole entry): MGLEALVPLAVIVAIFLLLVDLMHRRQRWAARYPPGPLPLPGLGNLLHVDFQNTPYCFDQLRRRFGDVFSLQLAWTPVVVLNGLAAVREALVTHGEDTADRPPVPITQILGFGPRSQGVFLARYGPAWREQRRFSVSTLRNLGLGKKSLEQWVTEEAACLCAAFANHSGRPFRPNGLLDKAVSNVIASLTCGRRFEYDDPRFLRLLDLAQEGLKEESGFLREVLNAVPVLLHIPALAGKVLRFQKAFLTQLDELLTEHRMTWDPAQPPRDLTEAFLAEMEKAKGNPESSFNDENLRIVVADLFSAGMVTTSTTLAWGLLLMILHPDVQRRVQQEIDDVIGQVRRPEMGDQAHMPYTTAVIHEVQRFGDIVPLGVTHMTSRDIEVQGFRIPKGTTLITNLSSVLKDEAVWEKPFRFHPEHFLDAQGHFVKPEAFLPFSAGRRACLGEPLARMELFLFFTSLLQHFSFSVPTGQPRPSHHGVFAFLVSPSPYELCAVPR

For `CC(c1ccc(Cl)cc1Cl)n1ncc2ncc(C3=CCN(C(=O)[C@H]4CCCCN4)CC3)nc21` (stereo partly specified), the bioavailability in data set [1] worked out at 25%. The concentration for half-maximal inhibition (IC50) in data set [2] came out at 275 nM.
Turning to `CC1CN(c2cnc3c(C(F)(F)F)nn(C(C)c4ccc(Cl)cc4Cl)c3n2)CCC1N1CCCCC1` (stereo unspecified), the CLH in data set [3] amounted to 56.7 mL/min/kg. Also, in data set [4], the total exposure AUC(0-inf) came to 148 ng·h/mL. Also, the half-maximal inhibitory concentration (IC50) in data set [2] was 837 nM.
In turn, `C[C@@H]1CC(c2cnc3c(C#N)nn([C@H](C)c4ccc(Cl)cc4Cl)c3n2)=CC[C@@H]1N1CCC[C@H]1C` registered a bioavailability in data set [5] of 27%. In data set [6], this molecule had a half-life of 30.3 h. The values for the remaining at 1 h in data set [7] and in data set [10] were 72% and 86%, respectively. Besides, in [8], the Vd stood at 4.9 L/kg. In addition, in data set [9], the clearance worked out at 1.17 mL/min/kg. Also, in [2], the 50% inhibitory concentration (IC50) is 34 nM.
For the molecule `Cc1nn([C@H](C)c2ccc(Cl)cc2Cl)c2nc(N3CC[C@H](N4CCCCC4)[C@H](C)C3)cnc12`, the half-maximal inhibitory concentration (IC50) in [2] amounted to 42 nM.
On to `CC1CN(c2cnc3c(C(N)=O)nn(C(C)c4ccc(Cl)cc4Cl)c3n2)CCC1N1CCCCC1` (stereo unspecified), for which, in data set [3], the CLH is 101.7 mL/min/kg. Besides, in data set [4], the AUC(0-inf) is 82 ng·h/mL. In addition, the IC50 in [2] was determined as 228 nM.
`C[C@@H]1CC(c2cnc3c(C#N)nn([C@H](C)c4ccc(Cl)cc4Cl)c3n2)=CC[C@@H]1N1CCC[C@H]1C(F)(F)F`: the IC50 in data set [2] is above 5000 nM.
`CC1CN(c2cnc3cnn(C(C)c4ccc(Cl)cc4Cl)c3n2)CCC1N1CCCCC1` (stereo unspecified) came in with a CLH in data set [3] of 121.7 mL/min/kg. The molecule also came in with a total exposure AUC(0-inf) in data set [4] of 68 ng·h/mL. Besides, the IC50 in [2] worked out at 238 nM.
Consider `Cc1nn([C@H](C)c2ccc(Cl)cc2Cl)c2nc(N3CC[C@H](N4CCC[C@H]4CCC#N)[C@H](C)C3)cnc12`, for which, in [2], the IC50 came to 41 nM.
Regarding `C[C@@H]1CC(c2cnc3c(C#N)nn([C@H](C)c4ccc(Cl)cc4Cl)c3n2)=CC[C@@H]1N1CCC[C@H]1C(N)=O`, the remaining at 1 h in [7] came out at 71%; in [10], 97%. In data set [2], the IC50 came out at 54 nM.
On to `C[C@@H]1CN(c2cnc3c(C#N)nn([C@H](C)c4ccc(Cl)cc4Cl)c3n2)CC[C@@H]1N1CCC[C@H]1CO`, for which the remaining at 1 h was determined as 19% in data set [7] and 74% in data set [10]. In data set [11], the bioavailability was found to be 7%. Moreover, the half-inhibitory concentration (IC50) is above 10000 nM in [12]; above 10000 nM in data set [13]; above 10000 nM in data set [17]; above 10000 nM in data set [18]; above 10000 nM in [20]; 27 nM in [2]. Besides, in data set [14], the Vd worked out at 13.4 L/kg. In [15], this molecule showed an AUC(0-inf) of 23.2 ng·h/mL. For the same molecule, in [16], the CLH turned out to be 114.6 mL/min/kg. Moreover, the half-life in data set [19] was 2.1 h.
As to `Cc1nn([C@H](C)c2ccc(Cl)cc2Cl)c2nc(N3CC[C@H](N4CCC[C@H]4C(N)=O)[C@H](C)C3)cnc12`, the IC50 in data set [2] came to 170 nM.
Still for that read-out and setting: with `Cc1nn([C@H](C)c2ccc(Cl)cc2Cl)c2nc(N3CC[C@H](N4CCC[C@H]4CCS(C)(=O)=O)[C@H](C)C3)cnc12` the figure was 104 nM; with `Cc1nn([C@H](C)c2ccc(Cl)cc2Cl)c2nc(N3CC[C@H](N4CCC[C@H]4C)[C@H](C)C3)cnc12`, 47 nM; with `Cc1nn([C@H](C)c2ccc(Cl)cc2Cl)c2nc(N3CC[C@@H](N4CCCCC4)[C@@H](C)C3)cnc12`, 803 nM.
